The record followed here is article PMC9099060 (Dose-Response, 2022).

Format in all cases: biochemical
In assay [1] the target is T1, DPP-IV (Homo sapiens, UniProt P27487). Nature of the assay: Inhibitory kinetics study. The procedure, abridged:
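Test compound was tested separately at 0.25 and 0.5 mg/mL, each against Gly-Pro-AMC at various concentrations (0–60 μM). Inhibition pattern was assigned from Lineweaver-Burk plots. Ki was obtained from a double-reciprocal plot of initial […] against substrate. Values are mean ± SD, n = 6.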

For assay [2], the target named is T1, DPP-IV. As to the kind of experiment: In vitro inhibitory activity against DPP-IV.
In the next assay the target is α-glucosidase (Saccharomyces cerevisiae, UniProt P07265). Nature of the assay: In vitro inhibitory activity against α-glucosidase.
Chain of α-glucosidase (P07265 whole entry): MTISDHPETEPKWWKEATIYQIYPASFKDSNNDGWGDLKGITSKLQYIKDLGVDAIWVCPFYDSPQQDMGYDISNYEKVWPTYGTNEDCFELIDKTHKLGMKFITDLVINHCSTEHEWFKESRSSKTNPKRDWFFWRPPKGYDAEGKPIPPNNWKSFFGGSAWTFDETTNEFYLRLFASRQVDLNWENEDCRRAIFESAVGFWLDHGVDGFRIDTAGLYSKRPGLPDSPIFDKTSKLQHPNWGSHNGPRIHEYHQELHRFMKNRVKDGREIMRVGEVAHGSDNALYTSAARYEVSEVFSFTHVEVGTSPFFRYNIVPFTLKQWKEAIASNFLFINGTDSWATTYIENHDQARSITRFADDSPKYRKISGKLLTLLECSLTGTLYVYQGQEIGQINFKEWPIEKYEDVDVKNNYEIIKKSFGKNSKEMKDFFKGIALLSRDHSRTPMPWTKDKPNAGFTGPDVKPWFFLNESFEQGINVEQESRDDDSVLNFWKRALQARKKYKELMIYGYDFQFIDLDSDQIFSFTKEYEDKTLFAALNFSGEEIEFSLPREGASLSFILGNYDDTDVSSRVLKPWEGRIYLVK
For another assay, the target named is T2, human α-amylase (HPA) (Homo sapiens, UniProt P04746).
T2 sequence (P04746 16-511): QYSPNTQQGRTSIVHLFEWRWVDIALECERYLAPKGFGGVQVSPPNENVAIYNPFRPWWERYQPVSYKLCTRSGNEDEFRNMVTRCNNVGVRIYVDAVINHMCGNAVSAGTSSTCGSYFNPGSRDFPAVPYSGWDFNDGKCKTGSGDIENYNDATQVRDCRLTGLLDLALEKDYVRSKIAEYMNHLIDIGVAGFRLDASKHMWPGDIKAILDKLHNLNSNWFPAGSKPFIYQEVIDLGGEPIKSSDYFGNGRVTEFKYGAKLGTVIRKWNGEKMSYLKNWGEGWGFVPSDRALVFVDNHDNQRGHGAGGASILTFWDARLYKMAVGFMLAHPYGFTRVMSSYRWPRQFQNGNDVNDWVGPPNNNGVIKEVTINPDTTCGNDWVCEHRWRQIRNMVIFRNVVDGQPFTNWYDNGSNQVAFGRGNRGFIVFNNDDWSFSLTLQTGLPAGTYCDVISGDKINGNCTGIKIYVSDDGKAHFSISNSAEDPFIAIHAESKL
As to the kind of experiment: In vitro inhibitory activity against α-amylase. Conditions: α-amylase IC50 (μM)±SD, starch substrate; mean ± SD, n = 6.

T1 sequence (P27487 whole entry): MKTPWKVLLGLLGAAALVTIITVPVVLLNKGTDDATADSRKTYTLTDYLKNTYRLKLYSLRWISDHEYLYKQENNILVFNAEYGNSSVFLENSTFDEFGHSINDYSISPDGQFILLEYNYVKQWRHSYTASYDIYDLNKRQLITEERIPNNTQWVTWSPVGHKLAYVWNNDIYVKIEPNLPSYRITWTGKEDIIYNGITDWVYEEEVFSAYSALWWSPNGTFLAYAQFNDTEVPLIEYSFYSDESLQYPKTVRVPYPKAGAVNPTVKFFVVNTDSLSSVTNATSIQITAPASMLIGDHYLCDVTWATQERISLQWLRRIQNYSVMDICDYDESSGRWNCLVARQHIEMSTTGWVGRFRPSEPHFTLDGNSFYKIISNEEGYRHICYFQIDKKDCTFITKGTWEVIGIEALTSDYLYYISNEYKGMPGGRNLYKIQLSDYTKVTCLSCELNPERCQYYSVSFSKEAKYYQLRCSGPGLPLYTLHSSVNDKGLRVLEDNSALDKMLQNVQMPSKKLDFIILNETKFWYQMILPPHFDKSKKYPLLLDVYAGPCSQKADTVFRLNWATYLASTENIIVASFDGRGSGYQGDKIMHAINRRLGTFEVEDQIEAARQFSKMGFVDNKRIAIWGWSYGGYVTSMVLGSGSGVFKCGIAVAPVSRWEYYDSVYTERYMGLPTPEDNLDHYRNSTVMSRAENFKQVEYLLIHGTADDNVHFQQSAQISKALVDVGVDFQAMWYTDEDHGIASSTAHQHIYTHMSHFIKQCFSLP

For `Oc1ccc(/C=C/c2cc(O)cc(O)c2)cc1` [Resveratrol], at DPP-IV [1], the affinity corresponds to a Ki of 15 µM. Moreover, the IC50 (as a rule, the concentration needed to halve the response being measured) was determined as 5.638 ± 0.0016 µM against DPP-IV [2] and 47.9 ± 5.21 µM at α-glucosidase.

Regarding `O=C1c2c(O)cc(O)cc2OC(c2ccc(O)c(O)c2)C1O` (stereo not shown) [Taxifolin], on DPP-IV [1], the Ki (as a rule, the dissociation constant of the complex between target and ligand, obtained from inhibition or displacement) was found to be 12.3 µM. Besides, the results for the IC50 against DPP-IV [2], at human α-amylase (HPA) and on α-glucosidase were 6.691 ± 0.004 µM, 31.3 ± 0.556 µM and 45.9 ± 3.78 µM, respectively.
